Laboratory results taken from paper PMC11485011 (Chemical Science, 2024).
“Also recorded” adds a separate entry of the source. Read-outs that look alike come from different tables or passages of the source.

Tests used:
hCB2R [1] = target: T1, hCB2R (Homo sapiens, UniProt P34972); experiment: HTRF cAMP assay in CHO cells stably expressing hCB2R; assay type: cell-based; conditions: for Function: hCB2R cAMP assay
Method in brief: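 Cells stably expressing hCB2R; inhibition of cAMP accumulation read by HTRF. […] Emax expressed as % of the reference full agonist APD371. Means of four or seven independent experiments run in technical replicates.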

hCB2R [2] = target: T1, hCB2R; assay type: cell-based; conditions: 0.014 to 10 μM, live CHO cells hCB2R vs hCB1R and wt
hCB1R = hCB1R (Homo sapiens, UniProt P21554); experiment: [3H]CP55940 displacement assay, hCB1R CHO membranes; assay type: binding
Chain of hCB1R (P21554 whole entry): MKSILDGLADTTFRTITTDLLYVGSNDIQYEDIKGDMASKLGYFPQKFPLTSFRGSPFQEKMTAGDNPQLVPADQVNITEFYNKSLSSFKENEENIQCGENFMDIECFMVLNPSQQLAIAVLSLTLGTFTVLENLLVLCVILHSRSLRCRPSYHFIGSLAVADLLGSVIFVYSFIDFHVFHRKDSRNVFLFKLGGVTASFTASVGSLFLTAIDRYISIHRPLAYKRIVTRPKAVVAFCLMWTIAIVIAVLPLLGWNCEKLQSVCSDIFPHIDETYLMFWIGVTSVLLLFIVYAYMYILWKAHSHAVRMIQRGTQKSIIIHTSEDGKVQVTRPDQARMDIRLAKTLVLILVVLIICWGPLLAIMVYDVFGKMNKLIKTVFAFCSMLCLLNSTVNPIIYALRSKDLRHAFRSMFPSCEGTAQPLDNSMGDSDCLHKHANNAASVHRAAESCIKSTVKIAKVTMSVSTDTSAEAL
Method in brief: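 Competitive radioligand binding on membranes from CHO cells stably expressing hCB1R. Test compound displaces radioligand, and Ki is derived from that displacement. Selectivity calculated as Ki(CB1R)/Ki(CB2R). Means of at least three independent experiments, each in duplicate.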

hCB2R [3] = target: T1, hCB2R; experiment: [3H]CP55940 displacement assay, hCB2R CHO membranes; assay type: binding; conditions: for Ki: Ki hCB2R, [3H]CP55940 displacement, CHO membranes stably expressing hCB2R; for Selectivity, ratio of Ki (CB1R)/Ki (CB2R): hCB2R over hCB1R
hCB2R [4] = target: T1, hCB2R; assay type: cell-based; conditions: 5 µM inhibitor, 90 min preincubation; probes 12, 15, 18; hCB2R CHO cells
[5] = target: hCB2R overexpressing CHO cells (Homo sapiens, UniProt P34972); experiment: super-resolution confocal imaging, mean fluorescence intensity of labeled CB2R; assay type: cell-based; conditions: 0.8 μM probe, 15 min
Chain of hCB2R overexpressing CHO cells (P34972 whole entry): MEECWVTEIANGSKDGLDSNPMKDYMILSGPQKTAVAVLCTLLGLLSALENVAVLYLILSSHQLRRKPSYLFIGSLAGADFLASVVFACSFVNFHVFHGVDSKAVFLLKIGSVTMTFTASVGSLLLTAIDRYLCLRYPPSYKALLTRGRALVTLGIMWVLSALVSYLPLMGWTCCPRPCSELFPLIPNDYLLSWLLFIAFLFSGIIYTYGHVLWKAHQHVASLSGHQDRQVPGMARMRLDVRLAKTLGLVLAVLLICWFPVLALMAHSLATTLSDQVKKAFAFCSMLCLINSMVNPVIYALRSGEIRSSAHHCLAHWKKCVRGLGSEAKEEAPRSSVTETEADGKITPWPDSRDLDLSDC
Method in brief: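 Live hCB2R-overexpressing CHO cells stained with fluorescent probe plus Hoechst 33342 nuclear counterstain. Cells optically sectioned by confocal laser-scanning microscopy with an Airyscan detector (super-resolution).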

hCB2R-CHO cells [6] = experiment: endocytosis blocking study; assay type: cell-based, human; conditions: pretreatment 30 min with 0.4 M sucrose and 5 μg mL−1 filipin, probe 10 min
hCB2R-CHO cells [7] = experiment: co-staining with LysoTracker, super-resolution confocal microscopy; assay type: cell-based, human; conditions: 15 min
Method in brief: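 Live hCB2R-overexpressing CHO cells exposed for 15 min to the fluorescent probe together with LysoTracker as lysosome marker. Imaged by super-resolution confocal microscopy and channels merged to assess overlap. Three independent experiments, with five fields examined each.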

[8] = test system: primary human macrophages; experiment: confocal microscopy of primary human macrophages; assay type: cell-based; conditions: 0.8 μM, 15 min, endogenous CB2R
hCB2R [9] = target: T1, hCB2R; experiment: TR-FRET kinetic binding characterization on HEK293-hCB2R cell membranes
[10] = normalized to reference full agonist APD371
[11] = read-out: IC50 (column EC50 or IC50), inverse agonists, HTRF cAMP assay, cells stably expressing hCB2R
[12] = EC50 (column EC50 or IC50), agonists, HTRF cAMP assay, cells stably expressing hCB2R

T1 sequence (P34972 whole entry): as above

| Compound | Function (hCB2R [1]) | Ki (hCB1R) [nM] | Ki (hCB2R [3]) [nM] | Selectivity, ratio of Ki (CB1R)/Ki (CB2R) (hCB2R [3]) | Emax (hCB2R [1]; CHO) [%] | also measured |
| --- | --- | --- | --- | --- | --- | --- |
| 3',6'-DIAMINO-5/6-((3,3-DIETHYL-1-(6-(((1S,2S)-2-(HYDROXYMETHYL)CYCLOPROPYL)METHOXY)-5-(3-METHOXYAZETIDIN-1-YL)PYRIDIN-2-YL)-1,4-DIOXO-8,11-DIOXA-2,5-DIAZATRIDECAN-13-YL)CARBAMOYL)-3-OXO-3H-SPIRO[ISOBENZOFURAN-1,9'-XANTHENE]-4',5'-DISULFONIC ACID [Compound 18] | Inverse agonist |  |  |  |  | Emax (hCB2R [1]; [10]): −26%; IC50 (hCB2R [1]; [11]): 262 nM; selectivity and specificity for hCB2R in flow cytometry (hCB2R [2]): high selectivity even at very high concentrations |
| CCC(CC)(NC(=O)c1ccc(C2CC2)c(Cc2ccc(F)cc2)n1)C(=O)NCCOCCNC(=O)OC(C)(C)C [Compound 10a, TERT-BUTYL (2-(2-(2-(5-CYCLOPROPYL-6-(4-FLUOROBENZYL)PICOLINAMIDO)-2-ETHYLBUTANAMIDO)ETHOXY)ETHYL)CARBAMATE] |  | 836 | 28 | 30 |  |  |
| CCC(CC)(NC(=O)c1ccc(C2CC2)c(Cc2ccc(F)cc2)n1)C(=O)NCCOCCOCCNC(=O)OC(C)(C)C [Compound 10b, TERT-BUTYL (1-(5-CYCLOPROPYL-6-(4-FLUOROBENZYL)PYRIDIN-2-YL)-3,3-DIETHYL-1,4-DIOXO-8,11-DIOXA-2,5-DIAZATRIDECAN-13-YL)CARBAMATE] | partial agonist | 466 | 6 | 78 | 83 | EC50 (hCB2R [1]; [12]): 49 nM |
| CCC(CC)(NC(=O)c1ccc(C2CC2)c(Cc2ccc(F)cc2)n1)C(=O)NCCOCCOCCOCCNC(=O)OC(C)(C)C [Compound 10c, TERT-BUTYL (1-(5-CYCLOPROPYL-6-(4-FLUOROBENZYL)PYRIDIN-2-YL)-3,3-DIETHYL-1,4-DIOXO-8,11,14-TRIOXA-2,5-DIAZAHEXADECAN-16-YL)CARBAMATE] |  | 748 | 63 | 12 |  |  |
| CCC(CC)(NC(=O)c1ccc(C2CC2)c(Cc2ccc(F)cc2)n1)C(=O)NCCOCCOCCOCCOCCNC(=O)OC(C)(C)C [Compound 10d, TERT-BUTYL (1-(5-CYCLOPROPYL-6-(4-FLUOROBENZYL)PYRIDIN-2-YL)-3,3-DIETHYL-1,4-DIOXO-8,11,14,17-TETRAOXA-2,5-DIAZANONADECAN-19-YL)CARBAMATE] |  | 1470 | 144 | 10 |  |  |
| CCC(CC)(NC(=O)c1ccc(N2CC(OC)C2)c(OC[C@H]2C[C@@H]2CO)n1)C(=O)NCCOCCNC(=O)OC(C)(C)C [Compound 11a, TERT-BUTYL (2-(2-(2-ETHYL-2-(6-(((1S,2S)-2-(HYDROXYMETHYL)CYCLOPROPYL)METHOXY)-5-(3-METHOXYAZETIDIN-1-YL)PICOLINAMIDO)BUTANAMIDO)ETHOXY)ETHYL)CARBAMATE] |  | > 10000 | 2060 | >4 |  |  |
| CCC(CC)(NC(=O)c1ccc(N2CC(OC)C2)c(OC[C@H]2C[C@@H]2CO)n1)C(=O)NCCOCCOCCNC(=O)OC(C)(C)C [Compound 11b, TERT-BUTYL (3,3-DIETHYL-1-(6-(((1S,2S)-2-(HYDROXYMETHYL)CYCLOPROPYL)METHOXY)-5-(3-METHOXYAZETIDIN-1-YL)PYRIDIN-2-YL)-1,4-DIOXO-8,11-DIOXA-2,5-DIAZATRIDECAN-13-YL)CARBAMATE] | Inverse agonist | > 10000 | 106 | >94 | -63 | IC50 (hCB2R [1]): 88 nM |
| CCC(CC)(NC(=O)c1ccc(N2CC(OC)C2)c(OC[C@H]2C[C@@H]2CO)n1)C(=O)NCCOCCOCCOCCNC(=O)OC(C)(C)C [Compound 11c, TERT-BUTYL (3,3-DIETHYL-1-(6-(((1S,2S)-2-(HYDROXYMETHYL)CYCLOPROPYL)METHOXY)-5-(3-METHOXYAZETIDIN-1-YL)PYRIDIN-2-YL)-1,4-DIOXO-8,11,14-TRIOXA-2,5-DIAZAHEXADECAN-16-YL)CARBAMATE] |  | > 10000 | > 10000 |  |  |  |
| CCC(CC)(NC(=O)c1ccc(C2CC2)c(Cc2ccc(F)cc2)n1)C(=O)NCCOCCOCCNC(=O)c1ccc2c(c1)C1(OC2=O)c2ccc(N(C)C)cc2[Si](C)(C)c2cc(N(C)C)ccc21 [Compound 13, N-(1-(3,7-BIS(DIMETHYLAMINO)-5,5-DIMETHYL-3'-OXO-3'H,5H-SPIRO[DIBENZO[B,E]SILINE-10,1'-ISOBENZOFURAN]-6'-YL)-13-ETHYL-1,12-DIOXO-5,8-DIOXA-2,11-DIAZAPENTADECAN-13-YL)-5-CYCLOPROPYL-6-(4-FLUOROBENZYL)PICOLINAMIDE] | full agonism; also recorded: Full agonist |  |  |  | 127 | EC50 (hCB2R [1]; [12]): 528 nM |
| CCC(CC)(NC(=O)c1ccc(C2CC2)c(Cc2ccc(F)cc2)n1)C(=O)NCCOCCOCCNC(=O)c1ccc2c(c1)C(=O)OC21c2ccc(N)c(S(=O)(=O)O)c2Oc2c1ccc(N)c2S(=O)(=O)O [Compound 14, 3',6'-DIAMINO-5-((1-(5-CYCLOPROPYL-6-(4-FLUOROBENZYL)PYRIDIN-2-YL)-3,3-DIETHYL-1,4-DIOXO-8,11-DIOXA-2,5-DIAZATRIDECAN-13-YL)CARBAMOYL)-3-OXO-3H-SPIRO[ISOBENZOFURAN-1,9'-XANTHENE]-4',5'-DISULFONIC ACID] | partial agonism; also recorded: Partial agonist |  |  |  | 79 | EC50 (hCB2R [1]; [12]): 77 nM; selectivity and specificity for hCB2R in flow cytometry (hCB2R [2]): high selectivity even at very high concentrations |
| CCC(CC)(NC(=O)c1ccc(N2CC(OC)C2)c(OC[C@H]2C[C@@H]2CO)n1)C(=O)NCCOCCOCCNC(=O)c1ccc2c(c1)C1(OC2=O)c2ccc(N(C)C)cc2[Si](C)(C)c2cc(N(C)C)ccc21 [Compound 17, N-(1-(3,7-BIS(DIMETHYLAMINO)-5,5-DIMETHYL-3'-OXO-3'H,5H-SPIRO[DIBENZO[B,E]SILINE-10,1'-ISOBENZOFURAN]-6'-YL)-13-ETHYL-1,12-DIOXO-5,8-DIOXA-2,11-DIAZAPENTADECAN-13-YL)-6-(((1S,2S)-2-(HYDROXYMETHYL)CYCLOPROPYL)METHOXY)-5-(3-METHOXYAZETIDIN-1-YL)PICOLINAMIDE] | Inverse agonist |  |  |  | -29 | IC50 (hCB2R [1]): 129 nM |
| CC(C)(C)c1nc(N2CC[C@H](O)C2)c2nnn(Cc3nnnn3C3CC3)c2n1 [RO6871304] |  |  |  |  |  | blocking of fluorescent probe staining (hCB2R [4]): completely blocked the staining |
| N-(1-(3',6'-BIS(DIMETHYLAMINO)-3-OXO-3H-SPIRO[ISOBENZOFURAN-1,9'-XANTHEN]-5/6-YL)-13-ETHYL-1,12-DIOXO-5,8-DIOXA-2,11-DIAZAPENTADECAN-13-YL)-5-CYCLOPROPYL-6-(4-FLUOROBENZYL)PICOLINAMIDE [Compound 12] | partial agonism; also recorded: Partial agonist |  |  |  |  | Emax (hCB2R [1]; [10]): 80%; EC50 (hCB2R [1]; read-out: EC50 (column EC50 or IC50), agonists, HTRF cAMP assay, cells stably expressing hCB2R): 82 nM; MFI of labeled CB2R in intracellular compartments [5]: 2575 ± 100 MFI; plasma membrane labelling intensity (MFI) of labeled CB2R [5]: 2090 ± 175 MFI; reduction of intracellular staining by endocytosis blockers (hCB2R-CHO cells [6]): 70%; co-localization with LysoTracker (hCB2R-CHO cells [7]): partial overlap but no clear co-localization; distribution pattern in human macrophages [8]: widely distributed within the cell; kinetic binding characterization (hCB2R [9]): fast association and appropriate residence time |
| N-(1-(3',6'-BIS(DIMETHYLAMINO)-3-OXO-3H-SPIRO[ISOBENZOFURAN-1,9'-XANTHEN]-5/6-YL)-13-ETHYL-1,12-DIOXO-5,8-DIOXA-2,11-DIAZAPENTADECAN-13-YL)-6-(((1S,2S)-2-(HYDROXYMETHYL)CYCLOPROPYL)METHOXY)-5-(3-METHOXYAZETIDIN-1-YL)PICOLINAMIDE [Compound 16] | Inverse agonist |  |  |  |  | Emax (hCB2R [1]; [10]): −29%; IC50 (hCB2R [1]; [11]): 114 nM; MFI of labeled CB2R in intracellular compartments [5]: 340 ± 13 MFI; plasma membrane labelling intensity (MFI) of labeled CB2R [5]: 350 ± 4 MFI; reduction of intracellular staining by endocytosis blockers (hCB2R-CHO cells [6]): without affecting; co-localization with LysoTracker (hCB2R-CHO cells [7]): clear co-localization pattern; distribution pattern in human macrophages [8]: mainly localized on cellular membranes and partially in perinuclear dots; kinetic binding characterization (hCB2R [9]): fast association and appropriate residence time |
